Results from different studies.
Each line is one published result; the experiments were not run side by side.
BTK: Tyrosine-protein kinase BTK (BTK, Homo sapiens, UniProt Q06187)

SMILES	target	assay	setting	endpoint	value
NC(=O)[C@H]1CCN(c2ncnc(N)c2F)C[C@@H]1N1CCC[C@@H](Nc2cc(Cl)cc(C(F)(F)F)c2)C1=O	Tyrosine-protein kinase BTK (BTK, Homo sapiens, UniProt Q06187, C481S)	binding in cells		residence time	16 min
Cc1sc(C(=O)NC2COC2)cc1-n1cc(NC(=O)Nc2c(F)cccc2Cl)cn1	BTK	enzyme activity, inhibitor	10 µM	remaining activity	87.6%
CC(C)(C)c1nc(-c2cccc(NS(=O)(=O)c3c(F)cccc3F)c2F)c(-c2ccnc(N)n2)s1	BTK	enzyme activity, inhibitor, radiometric	1 µM	remaining activity	96%
Oc1cccc(-c2nc(N3CCOCC3)c3oc4ncccc4c3n2)c1	BTK	enzyme activity, inhibitor	10 µM	remaining activity	82%
Cc1noc([C@H]2C[C@@H](c3ccc(C(F)(F)F)cc3)CN(C(=O)N3CCS(=O)(=O)C3)C2)n1	BTK	cell-free assay, competition with immobilised ligand	1 µM	remaining binding	96%
COc1cc(/C=C/C(=O)CC(=O)/C=C/c2ccc(O)c(OC)c2)ccc1O	BTK	enzyme activity, inhibitor	1 µM	activity vs control	90%
Cc1cc(NC(=O)c2cccc3cc(-c4cccc5[nH]nc(N)c45)ccc23)ccc1F	BTK	enzyme activity, inhibitor	0.1 µM	activity vs control	99%
CC(=O)N1CCC(c2ccc(C(=O)NC(=N)N)cc2C(F)(F)F)CC1	BTK	cell-free assay, competition with immobilised ligand	1 µM	remaining binding	100%
Cc1ccc(C(=O)NCc2ccsc2)cc1C#Cc1cn(C(C)C)c2ncnc(N)c12	BTK	enzyme activity, inhibitor	1 µM	activity vs control	73%
Nc1ncnc2occ(-c3ccc(NC(=O)Nc4cc(C(F)(F)F)ccc4F)cc3)c12	BTK	cell-free assay	20 µM	remaining signal	26%
CN(C)CC#Cc1ccc(OCCCc2sc(N3CCc4cccc(C(=O)Nc5nc6ccccc6s5)c4C3)nc2C(=O)O)c(F)c1	BTK	cell-free assay, competition with immobilised ligand	1 µM	remaining binding	96%
Oc1cccc(-c2nc(N3CCOCC3)c3oc4ncccc4c3n2)c1	BTK	cell-free assay	0.5 µM	remaining signal	95.2%
Nc1nc(NC2CCCCC2)sc1C(=O)c1ccccc1	BTK	enzyme activity, inhibitor	10 µM	remaining activity	75%
CC(C)(C=C(C#N)C(=O)N1CCC[C@H]1Cn1nc(-c2ccc(Oc3ccccc3)cc2F)c2c(N)ncnc21)N1CCOCC1	BTK	enzyme activity, inhibitor		KI (inactivation)	0.014 µM
COc1cc(Nc2cnc(C#N)c(O[C@H](C)CN(C)C)n2)ncc1-c1cnn(C)c1	BTK	enzyme activity, inhibitor, radiometric	10 µM	remaining activity	60%
Cc1cc(NC(=O)c2cccc(S(F)(F)(F)(F)F)c2)cc(-n2ccn3nc(-c4cccnc4)cc23)c1	BTK	cell-free assay, competition with immobilised ligand	1 µM	remaining binding	83.8%
COc1cc2c(N3CCN(C(=O)Nc4ccc(OC(C)C)cc4)CC3)ncnc2cc1OCCCN1CCCCC1	BTK	cell-free assay	0.5 µM	remaining signal	102%
NS(=O)(=O)c1cc(NC(=O)C2(c3ccccc3Cl)CC2)ccc1Oc1cccc(Cl)c1	BTK	cell-free assay, competition with immobilised ligand	1 µM	remaining binding	88%
C=CC(=O)N1CCC[C@@H]1Cn1nc(-c2ccc(Oc3ccccc3)cc2F)c2c(N)ncnc21	BTK	enzyme activity, inhibitor		kinact/KI	1.9e+06 M⁻¹ s⁻¹
COc1ccc(F)cc1C(=O)NCc1ccc(-c2nn([C@@H](C)C(F)(F)F)c(N)c2C(N)=O)cc1	BTK	binding, SPR		kon	82000 M⁻¹ s⁻¹
C[C@@H]1CN(c2cc(-c3n[nH]c4ccc(OC5(C)CC5)cc34)ncn2)C[C@H](C)O1	BTK	cell-free assay, competition with immobilised ligand	0.1 µM	remaining binding	73%
Cc1ccc(NC(=O)c2ccc(C)c(C(F)(F)F)c2)cc1C#Cc1nn(C2CCC(O)CC2)c2ncnc(N)c12 (stereo not drawn)	BTK	cell-free assay	10 µM	remaining signal	10%
CS(=O)(=O)N1CCCC(NC(=O)[C@H](CCC2CCCCC2)NC(=O)c2ccc(CNC(=O)c3cnc4ccccn34)cc2)C1 (stereo partly drawn)	BTK	cell-free assay, competition with immobilised ligand	0.1 µM	remaining binding	100%
O=C1NC(=O)c2cc(Nc3ccc(F)cc3)c(Nc3ccc(F)cc3)cc21	BTK	cell-free assay	0.5 µM	remaining signal	94.3%
O=C(NCCCC1CCCCC1)c1ccc(CNC(=O)c2cnn(-c3ccccc3)c2C(F)(F)F)cc1	BTK	cell-free assay, competition with immobilised ligand	0.1 µM	remaining binding	100%
CC(C)(C)C(=O)c1sc(NC2CCCCC2)nc1N	BTK	enzyme activity, inhibitor	10 µM	remaining activity	79%
Cc1cnc(NC2CCOCC2)nc1-n1cnc(C(=O)NC(CN)c2cc(F)cc(Cl)c2)c1 (stereo not drawn)	BTK	enzyme activity, inhibitor, radiometric	1 µM	remaining activity	102%
